From ChEMBL document CHEMBL4368937, “Design, synthesis and biological evaluation of low molecular weight CXCR4 ligands” (Bioorg Med Chem, 2019)

Key:
[1] = biological target: T1, C-X-C chemokine receptor type 4 (Homo sapiens, UniProt P61073); assay: Competitive inhibition of TAMRAAc-TZ14011 binding to CXCR4 (unknown origin) expressed in CHO cells at 1 uM in presence of ZnCl2 by NanoBRET assay relative to control; format: cell-based
Summary of the method: (§1)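 Single-point competition in CHO cells stably expressing N-terminally Nluc-tagged CXCR4 (5 x 10^4 cells, seeded 24 h earlier at 37 °C, 5% CO2, medium then replaced with OptiMEM). Cells were incubated with 10 nM TAMRA-Ac-TZ14011 plus 1 µM compound, without or with 10 µM ZnCl2 (10 eq), for 1 h at 25 °C. Furimazine was added and BRET read as acceptor (>610 nm) over donor (460 nm). Inhibition is relative to no compound and to excess Ac-TZ14011; mean ± SEM, n = 3.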

[2] = biological target: T1, C-X-C chemokine receptor type 4; assay: Competitive inhibition of TAMRAAc-TZ14011 binding to CXCR4 (unknown origin) expressed in CHO cells at 1 uM in absence of ZnCl2 by NanoBRET assay relative to control; format: cell-based; summary of the method: as §1
[3] = biological target: T1, C-X-C chemokine receptor type 4; assay: Competitive inhibition of [125I]-CXCL12 binding to CXCR4 in human Jurkat cells at 1 uM in absence of ZnCl2 after 2 hrs by gamma counting analysis relative to control; format: cell-based
[4] = biological target: T1, C-X-C chemokine receptor type 4; assay: Competitive inhibition of [125I]-CXCL12 binding to CXCR4 in human Jurkat cells at 1 uM in presence of ZnCl2 after 2 hrs by gamma counting analysis relative to control; format: cell-based
[5] = biological target: T1, C-X-C chemokine receptor type 4; assay: Competitive inhibition of TAMRAAc-TZ14011 binding to CXCR4 (unknown origin) expressed in CHO cells in presence of ZnCl2 by NanoBRET assay relative to control; format: cell-based
Summary of the method: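 Cells were incubated with 10 nM TAMRA-Ac-TZ14011 and compound plus ZnCl2 (10 eq). Furimazine was added and BRET ratio taken as >610 nm over 460 nm emission. Inhibition is scaled between no compound and excess Ac-TZ14011.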

[6] = tested on: Human immunodeficiency virus 1; assay: Antiviral activity against X4 tropic HIV-1 NL4-3 infected in human MT4 cells assessed as protection against virus-induced cytopathic effect in absence of ZnCl2 after 5 days by MTT assay; format: functional, organism-based; conditions: Human immunodeficiency virus 1, NL4-3, MT4, 120 h
Summary of the method: (§2)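 Protection of MT-4 cells from X4 HIV-1 NL4-3 cytopathicity. Infected cells (MOI 0.001, 2.0 × 10^4 cells/well) received graded compound concentrations, without or with ZnCl2 (10 eq), for 5 days at 37 °C. Viable cells were counted by MTT. EC50 is the concentration giving 50% protection; mean of at least three independent experiments.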

[7] = tested on: Human immunodeficiency virus 1; assay: Antiviral activity against X4 tropic HIV-1 NL4-3 infected in human MT4 cells assessed as protection against virus-induced cytopathic effect in presence of ZnCl2 after 5 days by MTT assay; format: functional, organism-based; conditions: Human immunodeficiency virus 1, NL4-3, MT4, 120 h; summary of the method: as §2
[8] = Cytotoxicity against human MT4 cells in absence of ZnCl2; format: cell-based
[9] = Cytotoxicity against human MT4 cells in presence of ZnCl2; format: cell-based
Summary of the method: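 MT-4 viability with compound plus ZnCl2 (10 eq). CC50 is the concentration giving 50% reduction in viable cells; mean of at least three independent experiments.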

[10] = tested on: Human immunodeficiency virus 1; assay: Antiviral activity against R5 tropic HIV-1 NL(AD8) infected in human MT4 cells assessed as protection against virus-induced cytopathic effect at 10 uM in presence of ZnCl2 after 5 days by MTT assay; format: functional; conditions: Human immunodeficiency virus 1, NL(AD8), MT4, 120 h
[11] = tested on: Human immunodeficiency virus 1; assay: Antiviral activity against R5 tropic HIV-1 NL(AD8) infected in human MT4 cells assessed as protection against virus-induced cytopathic effect at 10 uM in absence of ZnCl2 after 5 days by MTT assay; format: functional; conditions: Human immunodeficiency virus 1, NL(AD8), MT4, 120 h

T1 sequence (P61073 whole entry): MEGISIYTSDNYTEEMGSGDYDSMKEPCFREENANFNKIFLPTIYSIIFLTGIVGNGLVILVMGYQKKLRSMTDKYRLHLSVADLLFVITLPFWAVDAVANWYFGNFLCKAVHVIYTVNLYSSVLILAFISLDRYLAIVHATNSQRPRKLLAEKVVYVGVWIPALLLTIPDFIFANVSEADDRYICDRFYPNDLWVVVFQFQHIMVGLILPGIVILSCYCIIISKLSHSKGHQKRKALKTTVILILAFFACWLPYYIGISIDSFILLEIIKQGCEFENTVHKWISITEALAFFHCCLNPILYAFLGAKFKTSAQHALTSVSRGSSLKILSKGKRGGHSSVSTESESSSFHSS

inhibition [1]	inhibition [2]	inhibition [3]	inhibition [4]	IC50 [5]	Structure (SMILES)	EC50 [6]	EC50 [7]	CC50 [8]	CC50 [9]	inhibition at 10 µM [10]	inhibition at 10 µM [11]
107%	81.5%	81.7%	77.3%	1.6 nM	c1ccc(CN(Cc2ccc3c(CN4CCCNCCNCCCNCC4)cccc3c2)Cc2ccccn2)nc1	220 nM	28 nM	> 10000 nM	> 10000 nM	< 30%	< 30%
89.9%	80.7%	98.2%	99.6%	10 nM	c1ccc(CN(Cc2ccc3cc(CN4CCCNCCNCCCNCC4)ccc3c2)Cc2ccccn2)nc1	470 nM	240 nM	> 10000 nM	> 10000 nM	< 30%	< 30%
83.7%	101%	110%	82.5%	32 nM	c1ccc(CN(Cc2ccc(CN3CCCNCCNCCCNCC3)cc2)Cc2ccccn2)nc1	6.5 nM	2.7 nM	> 10000 nM	> 10000 nM		
